TRPC4 potent: allosteric potentiators of mouse TRPC4 channel; Q9QUQ5; HEK293 TRPC4beta/mu-opioid, DAMGO EC20, Fluo-4 Ca2+ flux; active compounds read high; B-score at 10 µM; actives 0.42% (n = 310,000); AID 2227;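 active = B-score of calcium response area above 5 SD of library B-scores, with initial fluorescence ratio within 5 SD of library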;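 note: B-score of integrated fluorescence ratio over time as area under calcium response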
Target sequence (Q9QUQ5 whole entry, looked up): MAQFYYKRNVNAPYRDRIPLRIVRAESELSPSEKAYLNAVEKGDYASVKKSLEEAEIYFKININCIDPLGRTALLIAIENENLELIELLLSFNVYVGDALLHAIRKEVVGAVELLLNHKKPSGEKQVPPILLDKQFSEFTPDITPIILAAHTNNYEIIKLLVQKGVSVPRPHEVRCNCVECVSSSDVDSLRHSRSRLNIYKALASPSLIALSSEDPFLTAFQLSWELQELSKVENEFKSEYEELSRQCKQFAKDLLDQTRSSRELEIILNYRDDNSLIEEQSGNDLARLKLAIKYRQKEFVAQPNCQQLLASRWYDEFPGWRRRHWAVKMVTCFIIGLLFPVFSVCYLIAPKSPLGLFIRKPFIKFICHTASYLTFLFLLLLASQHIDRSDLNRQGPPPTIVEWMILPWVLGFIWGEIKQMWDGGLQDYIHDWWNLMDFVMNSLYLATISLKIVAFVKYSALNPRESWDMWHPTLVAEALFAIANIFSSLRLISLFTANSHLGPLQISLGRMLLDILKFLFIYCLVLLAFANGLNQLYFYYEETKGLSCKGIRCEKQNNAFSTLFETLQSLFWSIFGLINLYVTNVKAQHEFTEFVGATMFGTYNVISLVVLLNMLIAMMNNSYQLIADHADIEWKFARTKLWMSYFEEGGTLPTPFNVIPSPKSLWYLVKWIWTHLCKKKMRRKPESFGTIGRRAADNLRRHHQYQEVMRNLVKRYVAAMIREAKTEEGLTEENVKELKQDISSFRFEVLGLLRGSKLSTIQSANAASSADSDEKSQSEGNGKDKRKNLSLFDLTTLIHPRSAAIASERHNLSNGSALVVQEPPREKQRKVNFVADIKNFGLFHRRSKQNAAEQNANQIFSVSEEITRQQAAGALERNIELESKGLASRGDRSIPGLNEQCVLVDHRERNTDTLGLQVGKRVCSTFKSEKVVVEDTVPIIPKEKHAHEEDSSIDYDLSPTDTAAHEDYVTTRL
Kir21 block: Kir2.1 (mouse) channel inhibition | actives 0.85% (n = 310,000) | P35561 | B-score at 10 µM | HEK293-Kir2.1, FluxOR thallium flux fluorescence; active compounds read low | AID 1672;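 active = fluorescence ratio B-score at or below minus 3 SD of library scores, with starting-brightness B-score within 2 SD, cut at about -4.2 in these data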;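 note: channel flux triggered by added potassium and thallium sulfate stimulus; B-score of peak minus minimum fluorescence over baseline after thallium stimulus; more negative B-score means stronger Kir2.1 block with less thallium influx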
TRPC4 agonist: TRPC4 (mouse) channel activation; Q9QUQ5; HEK293 TRPC4beta/mu-opioid, Fluo4 calcium fluorescence; active compounds read high; B-score at 10 µM; actives 0.49% (n = 310,000);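 active = B-score above 5 SD of library B-scores, and initial fluorescence ratio not above library mean plus 5 SD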;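 note: positive B-score marks a calcium rise read as TRPC4 activation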
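Assay system: HEK293 stable line with TRPC4beta plus mu-opioid receptor. Times: dye 45 min RT, read 110 s. Measured by: kinetic Fluo4 calcium fluorescence. Measure: B score of integrated ratio. Controls: assay buffer as low control, maximal DAMGO as high control.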
TRPC4 block: blocks the mouse TRPC4 cation channel | Q9QUQ5 | HEK293 TRPC4beta/mu-opioid, DAMGO-evoked Fluo4 calcium flux; active compounds read low | actives 0.39% (n = 300,000) | B-score at 10 µM;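 active = B-score over 3 SD under the library average, no early fluorescence shift, positive overall ratio signal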
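Assay system: HEK293 cells with stable TRPC4beta plus mu-opioid receptor expression; Probe or stimulus: DAMGO in two steps, submaximal then maximal; Dosing: single-point compound dosing; Measured by: Fluo4 calcium-dye fluorescence, kinetic read; Read-out basis: B score from integrated Fluo4 fluorescence ratio.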
TRPC6 inh: mouse TRPC6 channel inhibition; B-score at 10 µM; HEK293-TRPC6, membrane potential dye, ACh-evoked depolarization; active compounds read low; Q61143; actives 1.1% (n = 310,000); AID 2553;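 active = B-score under library mean minus 3 SD, initial fluorescence not abnormally high, positive integrated signal ratio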;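 note: B-score derived from integrated fluorescence ratio over the kinetic read; more negative B-score means stronger inhibition of depolarization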
TRPC6 act: activators of mouse TRPC6 channel; B-score at 10 µM; HEK293-TRPC6 membrane potential dye fluorescence; active compounds read high; Q61143; actives 0.13% (n = 310,000);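 active = B-score of the integrated fluorescence ratio above library mean plus 3 SD, and starting fluorescence ratio within library mean plus 5 SD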;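 note: higher score means more depolarization so channel activation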
TRPC4 spec 2: second check of whether TRPC6 inhibitors also affect mouse TRPC4; shares compounds with TRPC6 inh; inhibition, % at 10 µM; HEK293 TRPC4/MOR, membrane potential dye fluorescence; channel activated by saturating DAMGO dose; actives 42% (n = 920); AID 2776;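 active = compounds whose fluorescence signal differed from control wells by over 3 SD, either direction, in both duplicate plates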
TRPC4 spec: selectivity of TRPC6 inhibitors: effect on mouse TRPC4; AID 2777; HEK293 TRPC4/mu-opioid, membrane potential fluorescence; activity change, negative = inhibition, % at 10 µM; shares compounds with TRPC6 inh; actives 61% (n = 920);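 active = rise or fall in signal beyond 3 SD of buffer-only wells in both replicate plates, either sign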;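 note: integrated kinetic ratio of fluorescence range over baseline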
HEK293 MPD ctr 2-1: second counter-screen for TRPC6 inhibitors: parental HEK293 cells. shares compounds with TRPC6 inh. parental HEK293 membrane potential dye fluorescence; maximal acetylcholine challenge after compound addition. signal change vs control, % at 10 µM. actives 31% (n = 920). AID 2779;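 active = membrane potential signal moving either way by over 3 SD of the maximum-effect control, in both duplicate plates, meaning non-specific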
HEK293 MPD ctr-1: counter-screen for TRPC6 inhibitors: effect in parental HEK293 cells; shares compounds with TRPC6 inh; parental HEK293 membrane potential dye fluorescence; membrane potential signal change, % at 10 µM; actives 60% (n = 920); AID 2780;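 active = membrane potential signal shifting up or down by more than 3 SD of buffer-only wells, on both duplicate plates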
HEK293 MPD ctr-2: parental HEK293 nonspecific activity of TRPC6 modulators; shares compounds with TRPC6 inh; membrane potential dye fluorescence; membrane potential signal change, % at 10 µM; actives 51% (n = 2,400); AID 488924;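 active = membrane potential signal moves up or down beyond 5 SD from buffer-only wells, on both duplicate plates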
HEK293 MPD ctr 2-2: second check of TRPC6 modulator effects in parental HEK293 cells; shares compounds with TRPC6 inh; membrane potential dye fluorescence; after compound, maximal acetylcholine stimulation; inhibition, % at 10 µM; actives 14% (n = 2,400); AID 488926;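 active = membrane potential signal drops by more than 5 SD from the mean control signal, in both duplicate plates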;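 note: plate controls were acetylcholine ECmax control wells for no effect and buffer only wells for full effect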
TRPC4 ctr mod: selectivity of TRPC6 modulators against mouse TRPC4; actives 69% (n = 2,400); percent change from control (negative = decrease, positive = increase), % at 10 µM; HEK293 TRPC4/mu-opioid, membrane potential fluorescence; shares compounds with TRPC6 inh; AID 488927;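 active = membrane potential signal moved up or down beyond 5 SD of buffer control wells, in both duplicate plates, actives on both sides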;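 note: plate controls were assay buffer wells for no effect and DAMGO maximal-effect wells for full effect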
TRPC4/MOR inh 2: mouse TRPC4 off-target activity of TRPC6 modulators, second screen. AID 488928. shares compounds with TRPC6 inh. inhibition, % at 10 µM. HEK293 TRPC4/mu-opioid, membrane potential dye fluorescence; stimulated with maximal-effect DAMGO. actives 55% (n = 2,400);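 active = drop in membrane potential signal beyond 5 SD of the control wells in both duplicate plates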;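 note: TRPC4 counter screen for TRPC6 hits run under conditions tuned for TRPC6 not TRPC4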
TRPC6 block conf: mouse TRPC6 inhibitor confirmation; shares compounds with TRPC6 inh; HEK293-TRPC6, membrane potential dye, ACh-evoked depolarization; inhibition, % at 10 µM; actives 43% (n = 3,300); AID 488960;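 active = fluorescence ratio falls more than 5 SD below the full-stimulation control mean, in both duplicate runs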;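 note: integrated fluorescence ratio of peak minus minimum over baseline after agonist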
TRPC6 act confirm: mouse TRPC6 activator confirmation | AID 488961 | actives 11% (n = 2,800) | shares compounds with TRPC6 inh | HEK293-TRPC6 membrane potential dye fluorescence, FDSS | activation, % at 10 µM;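 active = ratio signal rise beyond 5 SD above unstimulated control wells' mean, seen in both duplicate runs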;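 note: plate controls were buffer EC0 wells for no effect and acetylcholine ECmax response for full effect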
Active calls of the source: *. This is a sample that favours compounds with a hit; in the whole collection about 3% have one here.

COC(=O)c1nc(-c2ccccc2)oc1N1CCOCC1 was read as TRPC4 potent inactive, Kir21 block -0.36, TRPC4 agonist inactive, TRPC4 block inactive, TRPC6 inh inactive and TRPC6 act inactive.
`CNC(=O)CC1C(=O)N(c2ccc(F)cc2)C(=S)N1NC(=O)c1ccc(Cl)cc1` (stereo not drawn) gave TRPC4 potent inactive, Kir21 block 0.01, TRPC4 agonist inactive, TRPC4 block inactive, TRPC6 inh -5.57*, TRPC6 act inactive, HEK293 MPD ctr-2 inactive, HEK293 MPD ctr 2-2 inactive, TRPC4 ctr mod inactive, TRPC4/MOR inh 2 inactive, TRPC6 block conf inactive and TRPC6 act confirm inactive.
For CCN(CC)CCNC(=O)c1nn(-c2ccc(C)cc2)c(=O)c2c1c1ccccc1n2C the results were TRPC4 potent inactive, Kir21 block 0.48, TRPC4 agonist inactive, TRPC4 block inactive, TRPC6 inh -8.88*, TRPC6 act inactive, TRPC4 spec 2 56.5%*, TRPC4 spec -15.0%*, HEK293 MPD ctr 2-1 inactive, HEK293 MPD ctr-1 -187.0%*, TRPC6 block conf 64.4%* and TRPC6 act confirm inactive.
Screening O=C(CSc1nn(-c2ccc(Cl)cc2)c(=S)s1)NCC1CCCO1 (stereo not drawn) returned TRPC4 potent inactive, Kir21 block -0.12, TRPC4 agonist inactive, TRPC4 block inactive, TRPC6 inh inactive and TRPC6 act inactive.
CN1CC=C2C(C#N)=C(N)C(C#N)(C#N)[C@H](c3cccc(Cl)c3)C2C1 (stereo partly drawn) was read as TRPC4 potent inactive, Kir21 block -3.26, TRPC4 agonist inactive, TRPC4 block inactive, TRPC6 inh inactive and TRPC6 act inactive.
`CCOC(=O)C1=C(N)OC2=C(C(=O)CC(C)(C)C2)C1c1ccc(C)s1` (stereo not drawn) gave TRPC4 potent inactive, Kir21 block -0.47, TRPC4 agonist inactive, TRPC4 block inactive, TRPC6 inh inactive and TRPC6 act inactive.
`CC(=O)c1ccc(Nc2cc(C)nc3ccc(C)cc23)cc1` gave TRPC4 potent inactive, Kir21 block -1.21, TRPC4 agonist inactive, TRPC4 block inactive, TRPC6 inh -9.47*, TRPC6 act inactive, TRPC4 spec 2 77.0%*, TRPC4 spec -12.1%*, HEK293 MPD ctr 2-1 14.0%*, HEK293 MPD ctr-1 -275.5%*, TRPC6 block conf inactive and TRPC6 act confirm inactive.
For O=C(CCCCCN1C(=O)c2ccccc2C1=O)Nc1ccc(S(=O)(=O)N2CCCCC2)cc1 the results were TRPC4 potent inactive, Kir21 block 0.15, TRPC4 agonist inactive, TRPC4 block inactive, TRPC6 inh inactive and TRPC6 act inactive.
`CN(C)CC/C=C1/c2cc(F)ccc2Sc2ccc(Cl)cc21` gave TRPC4 potent inactive, Kir21 block -8.48*, TRPC4 agonist inactive, TRPC4 block inactive, TRPC6 inh -5.29*, TRPC6 act inactive, HEK293 MPD ctr-2 inactive, HEK293 MPD ctr 2-2 inactive, TRPC4 ctr mod 9.5%*, TRPC4/MOR inh 2 57.5%*, TRPC6 block conf inactive and TRPC6 act confirm inactive.
`CCOC(=O)N1CCN(S(=O)(=O)c2ccc(OCC)cc2)CC1` gave TRPC4 potent inactive, Kir21 block 0.02, TRPC4 agonist inactive, TRPC4 block inactive, TRPC6 inh -6.19*, TRPC6 act inactive, HEK293 MPD ctr-2 inactive, HEK293 MPD ctr 2-2 inactive, TRPC4 ctr mod 31.0%*, TRPC4/MOR inh 2 inactive and TRPC6 block conf inactive.
For COc1ccccc1OCCCCCc1c(C)n[nH]c1C the results were TRPC4 potent inactive, Kir21 block -1.39, TRPC4 agonist inactive, TRPC4 block inactive, TRPC6 inh inactive and TRPC6 act inactive.
CC(C)(C)c1cc(CCC(=O)NN)cc(C(C)(C)C)c1O was read as TRPC4 potent inactive, Kir21 block -0.05, TRPC4 agonist inactive, TRPC4 block inactive, TRPC6 inh inactive and TRPC6 act inactive.
COc1ccc(-c2cn3cc([N+](=O)[O-])ccc3n2)cc1OC was read as TRPC4 potent inactive, Kir21 block 0.24, TRPC4 agonist inactive, TRPC4 block inactive, TRPC6 inh -5.05*, TRPC6 act inactive, HEK293 MPD ctr-2 -111.0%*, HEK293 MPD ctr 2-2 inactive, TRPC4 ctr mod -22.0%*, TRPC4/MOR inh 2 30.0%*, TRPC6 block conf inactive and TRPC6 act confirm inactive.
Screening CN1CCN(c2ccccc2/C=C2/C(=O)Nc3ccccc32)CC1 returned TRPC4 potent inactive, Kir21 block 0.26, TRPC4 agonist inactive, TRPC4 block inactive, TRPC6 inh -4.99*, TRPC6 act inactive, HEK293 MPD ctr-2 120.5%*, HEK293 MPD ctr 2-2 inactive, TRPC4 ctr mod 46.0%*, TRPC4/MOR inh 2 72.0%* and TRPC6 block conf inactive.

Assay outcomes (PubChem BioAssay)
